From article PMC7679043 (Molecular imaging and biology, 2020)
“Also recorded” adds a separate entry of the source. Read-outs that look alike come from different tables or passages of the source. Blank lines part the entries; values can stand above or below the molecule they belong to.

What was measured:
[1] = test system: S1PR1; conditions: read-out: IC50, nM S1PR1; binding affinity reported previously; cited from earlier work
[2] = test system: S1PR2-5; conditions: read-out: IC50, nM S1PR2-5; binding affinity reported previously; cited from earlier work
[3] = biological target: S1PR1 (Rattus norvegicus, UniProt P48303); type: in vivo; conditions: for Average uptake: 10–60 min post injection; for 2TCM VT: image-derived input function
Sequence of S1PR1 (Rattus norvegicus, UniProt P48303) (P48303 whole entry): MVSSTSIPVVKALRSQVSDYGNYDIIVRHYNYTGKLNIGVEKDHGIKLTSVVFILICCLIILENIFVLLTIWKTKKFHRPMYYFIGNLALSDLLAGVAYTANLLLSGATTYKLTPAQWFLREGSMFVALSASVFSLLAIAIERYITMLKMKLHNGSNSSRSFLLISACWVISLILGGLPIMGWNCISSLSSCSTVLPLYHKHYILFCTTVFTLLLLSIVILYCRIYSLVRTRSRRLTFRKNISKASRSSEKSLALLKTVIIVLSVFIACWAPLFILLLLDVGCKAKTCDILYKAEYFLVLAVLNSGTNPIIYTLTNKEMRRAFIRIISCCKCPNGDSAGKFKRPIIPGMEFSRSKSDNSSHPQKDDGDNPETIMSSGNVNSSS
Summary of the method: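 EAE and sham rats (n=3–4 per group per tracer) were held under 1.5–2% isoflurane/oxygen, centered on T13. After CT, each received a 15–22 MBq i.v. bolus, followed by 60-min dynamic list-mode PET. Lumbar spinal cord and bilateral carotid ROIs on co-registered PET/CT gave %ID/g TACs. Mean 10–60 min uptake and 2TCM VT (carotid image-derived input) were compared by two-tailed t-test (P<0.05).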

[4] = HPLC radiometabolite analysis of rat plasma and brain; type: in vivo; conditions: for level of the lipophilic radiometabolite / level of the polar radiometabolite / percentage of the parent compound: rat plasma
Summary of the method: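 Adult male Sprague Dawley rats were given ~37 MBq tracer i.v. At set times post-injection they were killed by terminal exsanguination under surgical-plane anesthesia. Heparinized left-ventricle blood was spun to plasma, solvent-deproteinated and re-centrifuged. Whole brain was homogenized in cold PBS, then solvent-extracted, deproteinated and centrifuged. Supernatants ran on C18 HPLC with acetonitrile/0.1 M ammonium formate pH 4.5 (70/30) at 0.76 mL/min. Radioactive peaks were expressed as percentages.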

[5] = rat brain homogenate, 5 min p.i.
[6] = rat brain homogenate, 15 min p.i.
[7] = rat brain homogenate, 40 min p.i.
[8] = rat brain homogenate, 60 min p.i.

Compound: OCCOCc1ccc(-c2noc(-c3ccc(OCCF)c(C(F)(F)F)c3)n2)cc1 [TZ4877]
IC50 [1]: 14.01 ± 0.04 nM
IC50 [2]: > 1000 nM

Average uptake ([3]; EAE rat lumbar spinal cord): 1.42 ± 0.14 %ID/g
2TCM VT ([3]; EAE rat lumbar spinal cord): 2.18 ± 0.20 mL/cc
2TCM VT Increase, % ([3]; EAE vs sham): 21.11%
Average uptake Increase, % ([3]; EAE vs sham rat lumbar spinal cord, listed as 18F-TZ4877): 29.09%
bone uptake/defluorination ([3]; PET images without CT co-registration, rat): no obvious bone uptake/defluorination
initial tracer uptake at 20 min ([3]; rat spinal cord, 20 min): ~ 1.5 %ID/g
tracer uptake / retention at 60 min ([3]; rat spinal cord, 60 min): > 1.0 %ID/g
Average uptake ([3]; sham rat lumbar spinal cord, listed as 18F-TZ4877): 1.10 ± 0.06 %ID/g
2TCM VT ([3]; sham rat lumbar spinal cord): 1.80 ± 0.20 mL/cc
hydrophilic radiometabolite [4, 5]: 6%
parent tracer percentage [4, 5]: 78%
hydrophilic radiometabolite [4, 6]: 2%
parent tracer percentage [4, 6]: 89%
hydrophilic radiometabolite [4, 7]: 10%
parent tracer percentage [4, 7]: 65%
hydrophilic radiometabolite [4, 8]: 14%
parent tracer percentage [4, 8]: 68%
level of the lipophilic radiometabolite ([4]; 5 min p.i.): 14%
level of the polar radiometabolite ([4]; 5 min p.i.): 7%
percentage of the parent compound ([4]; 5 min p.i.): 75%
level of the lipophilic radiometabolite ([4]; 15 min p.i.): 21%
level of the polar radiometabolite ([4]; 15 min p.i.): 6%
percentage of the parent compound ([4]; 15 min p.i.): 68%
level of the lipophilic radiometabolite ([4]; 40 min p.i.): 26%
level of the polar radiometabolite ([4]; 40 min p.i.): 5%
percentage of the parent compound ([4]; 40 min p.i.): 66%
level of the lipophilic radiometabolite ([4]; 60 min p.i.): 41%
level of the polar radiometabolite ([4]; 60 min p.i.): 5%
percentage of the parent compound ([4]; 60 min p.i.): 51%
Compound: OCCOCc1ccc(-c2noc(-c3ccc(OCC[18F])c(C(F)(F)F)c3)n2)cc1 [TZ4877]
lipophilic radiometabolite in brain ([4]; rat brain homogenate, listed as 18F-TZ4877): No lipophilic radioactive peak was detected; also recorded: not detected
